Assay [1] has as its system BT-474. The assay can be described thus: Cytotoxicity against human BT-474 cells assessed as cell death measured after 48 hrs. Format: functional. In short, it runs like this:
(§1)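 BT-474 cells in DMEM/F12 with 10% FBS plus penicillin/streptomycin, 37°C, 5% CO2. Seeded at 10,500 cells/well and left 24 h, then exposed to rising drug concentrations (stock 30 mM) for 48 h. Read-out: PrestoBlue (10% v/v), 40-45 min, fluorescence ex 560/em 590 nm. Values are blank-subtracted and expressed relative to vehicle-treated cells. Two independent experiments, five wells per concentration.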

In assay [2] the test system is DU-145. The assay can be described thus: Cytotoxicity against human DU-145 cells assessed as cell death measured after 48 hrs. Type of assay: functional. An outline of the steps: (§2)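 DU-145 (5000 cells/well) or JIMT-1 (8000 cells/well) in DMEM with 10% FBS and penicillin/streptomycin. Plated cells rested 24 h, then received increasing drug concentrations (30 mM stock) for 48 h. Viability by PrestoBlue 10% v/v for 40-45 min, fluorescence ex 560/em 590 nm, blank-subtracted, relative to vehicle. Two independent experiments, five wells per concentration.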

Assay [3] concerns MIA PaCa-2. The assay can be described thus: Cytotoxicity against human MIA PaCa-2 cells assessed as cell death measured after 48 hrs. Type of assay: functional. An outline of the steps:
(§3)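 MIAPaCa-2 in DMEM with 10% FBS, 2.5% horse serum and penicillin/streptomycin, seeded at 7500 cells/well. After 24 h, treated 48 h with increasing drug concentrations from a 30 mM stock. PrestoBlue 10% v/v, 40-45 min, fluorescence 560/590 nm, blank-subtracted, relative to vehicle-treated cells. Two independent experiments, five wells per concentration.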

The test system of assay [4] is JIMT-1. The assay can be described thus: Cytotoxicity against human JIMT-1 cells assessed as cell death measured after 48 hrs. Type of assay: functional. In short, it runs like this: as §2
Assay [5] in a line: Potency index, ratio of monobasic GAEL IC50 to test compound IC50 for cytotoxicity against human MIAPaCa-2 cells assessed as cell death measured after 48 hrs. Format: functional, MIA PaCa-2.
Assay [6] in a line: Potency index, ratio of monobasic GAEL IC50 to test compound IC50 for cytotoxicity against human DU-145 cells assessed as cell death measured after 48 hrs. Format: functional.
Assay [7] in a line: Potency index, ratio of monobasic GAEL IC50 to test compound IC50 for cytotoxicity against human JIMT-1 cells assessed as cell death measured after 48 hrs. Format: functional.
Assay [8] has as its system JIMT-1. The assay can be described thus: Cytotoxicity against human JIMT-1 cells assessed as cell death up to 10 uM measured after 48 hrs. Format: functional, cell-based. In short, it runs like this:
as §2

Assay [9] concerns DU-145. The assay can be described thus: Cytotoxicity against human DU-145 cells assessed as cell death up to 10 uM measured after 48 hrs. Type of assay: functional, cell-based. An outline of the steps:
as §2

The test system of assay [10] is BT-474. The assay can be described thus: Cytotoxicity against human BT-474 cells assessed as cell death up to 10 uM measured after 48 hrs. Type of assay: functional, cell-based. An outline of the steps: as §1
Assay [11] deals with MIA PaCa-2. The assay can be described thus: Cytotoxicity against human MIAPaCa-2 cells assessed as cell death up to 10 uM measured after 48 hrs. Format: functional, cell-based. In short, it runs like this:
as §3

In assay [12] the test system is HepG2. The assay can be described thus: Cytotoxicity against human HepG2 cells assessed as cell viability measured after 48 hrs by using PrestoBlue cell viability assay. Type of assay: functional. An outline of the steps: (§4)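 DMEM with 10% FBS plus penicillin/streptomycin, 37°C, 5% CO2. Seeding per well: BxPC3 7500, COV362 7500, HEYC2 8000, HepG2 8000, MDA-MB-231 8000. After 24 h, drug added at increasing concentrations (30 mM stock) for 48 h. PrestoBlue 10% v/v for 40-45 min; fluorescence 560/590 nm, blank-subtracted, relative to vehicle. Two experiments, five wells each; CC50 by nonlinear regression.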

Assay [13] in a line: Cytotoxicity against human COV362 cells assessed as cell death at 8 uM measured after 48 hrs by using PrestoBlue cell viability assay. Type of assay: functional. In short, it runs like this:
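COV362 cells in DMEM with 10% FBS and penicillin/streptomycin at 37 °C and 5% CO₂, seeded at 7500 per well. After 24 h, exposed 48 h to increasing drug concentrations diluted from a 30 mM stock. PrestoBlue (10% v/v) added for 40-45 min, fluorescence read at ex 560/em 590 nm. Cell-free blanks subtracted, viability relative to vehicle. Two independent experiments, five wells per concentration.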

For assay [14], the system named is HepG2. The assay can be described thus: Cytotoxicity against human HepG2 cells assessed as elimination of cells at 6 uM measured after 48 hrs by using PrestoBlue cell viability assay. Type of assay: functional. In short, it runs like this:
as §4

Assay [15] is described as follows: Cytotoxicity against human COV362 cells assessed as cell viability measured after 48 hrs by using PrestoBlue cell viability assay. Type of assay: functional. In short, it runs like this: as §4
Assay [16] has as its system OVCAR-3. The assay can be described thus: Cytotoxicity against human OVCAR-3 cells assessed as cell viability measured after 48 hrs by using PrestoBlue cell viability assay. Format: functional. In short, it runs like this: (§5)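 OVCAR-3 in RPMI with 10% FBS, 0.01 mg/mL insulin and penicillin/streptomycin, seeded at 7500 cells/well. After 24 h, exposed 48 h to increasing drug concentrations (30 mM stock). PrestoBlue 10% v/v, 40-45 min, fluorescence ex 560/em 590 nm, blank-subtracted, relative to vehicle. Two experiments, five wells per concentration.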

In assay [17] the test system is DU-145. The assay can be described thus: Cytotoxicity against human DU-145 cells assessed as cell death at 4 to 8 uM measured after 48 hrs in presence of MX1013 pan-caspase inhibitor. The settings on record: dose 4-8 µM.
Assay [18] relates to BT-474. The assay can be described thus: Cytotoxicity against human BT-474 cells assessed as cell death at 6 to 10 uM measured after 48 hrs. Format: functional, cell-based. The settings on record: dose 6-10 µM. An outline of the steps:
as §1

In assay [19] the test system is MDA-MB-231. The assay can be described thus: Cytotoxicity against human MDA-MB-231 cells assessed as cell viability measured after 48 hrs by using PrestoBlue cell viability assay. Type of assay: functional. An outline of the steps:
as §4

Assay [20] is described as follows: Cytotoxicity against human HEY C2 cells assessed as cell viability measured after 48 hrs by using PrestoBlue cell viability assay. Type of assay: functional. In short, it runs like this: as §4
The test system of assay [21] is OVCAR-3. The assay can be described thus: Cytotoxicity against human OVCAR-3 cells assessed as elimination of cells at 6 uM measured after 48 hrs by using PrestoBlue cell viability assay. Format: functional. An outline of the steps:
as §5

Assay [22] relates to MIA PaCa-2. The assay can be described thus: Cytotoxicity against human MIAPaCa-2 cells assessed as cell death at 6 to 10 uM measured after 48 hrs. Format: functional, cell-based. The settings on record: dose 6-10 µM. In short, it runs like this: as §3
In assay [23] the test system is DU-145. The assay can be described thus: Cytotoxicity against human DU-145 cells assessed as cell death at 6 to 10 uM measured after 48 hrs. The settings on record: dose 6-10 µM. Type of assay: functional, cell-based. An outline of the steps:
as §2

In assay [24] the test system is JIMT-1. The assay can be described thus: Cytotoxicity against human JIMT-1 cells assessed as cell death at 6 to 10 uM measured after 48 hrs. Format: functional, cell-based. The settings on record: dose 6-10 µM. An outline of the steps: as §2
Assay [25] concerns BXPC-3. The assay can be described thus: Cytotoxicity against human BXPC-3 cells assessed as cell viability measured after 48 hrs by using PrestoBlue cell viability assay. Type of assay: functional. An outline of the steps: as §4

Activity calls are given as the source filed them. The rule behind the calls is not given here.

Take `CCCCCCCCCCCCCCCCOC[C@H](CO[C@@H]1O[C@H](CO)[C@H](N)[C@H](O)[C@H]1N)OC`: the CC50 – broadly, the concentration that lowers cell viability or growth by half – was above 10 µM in assay [1], 6.6 µM in assay [2], 7.8 µM in [3] and 5.8 µM in [4].

For `CCCCCCCCCCCCCCCCOC[C@H](CO[C@H]1O[C@H](CN)[C@H](O)[C@H](O)[C@H]1N)OC`, the “Ratio IC50” value in [5], in [6] and in [7] was 1.5 each time. Also, the CC50 in assay [1] is 6.9 µM; in [2] it was 5.5 µM; in [3] it was 6.6 µM; in [4] it was 4.9 µM.

In the case of `CCCCCCCCCCCCCCCCOC[C@H](CO[C@@H]1O[C@H](CN)[C@H](O)[C@H](O)[C@H]1N)OC`, the “Ratio IC50” value in assay [5], in [6] and in assay [7] was 1.5 each time. For the same compound, the 50% cytotoxic concentration (CC50) in [1] stood at 6.4 µM; in assay [2] it was 6.6 µM; in assay [3] it was 7.5 µM; in [4], 5.7 µM.

For `CCCCCCCCCCCCCCCCOC[C@H](CO[C@H]1O[C@H](CN)[C@H](N)[C@H](O)[C@H]1N)OC`, the CC50 turned out to be 8 µM in [1], 6.7 µM in assay [2], 5.3 µM in [3] and 5.4 µM in assay [4].

Consider `CCCCCCCCCCCCCCCCOC[C@H](CN)O[C@@H]1O[C@H](CO)[C@H](N)[C@H](O)[C@H]1N`, for which the CC50 in [1] is above 10 µM; in [2] it was above 10 µM; in assay [3] it was 7.4 µM; in [4], 8.9 µM.

With `CCCCCCCCCCCCCCCCOC[C@H](CO[C@H]1O[C@H](CO)[C@H](N)[C@H](O)[C@H]1N)OC`, the CC50 in assay [1] is above 10 µM; in assay [2] it was 6.3 µM; in [3] it was 6.5 µM; in [4], 5 µM.

In the case of `COc1cccc2c1C(=O)c1c(O)c3c(c(O)c1C2=O)C[C@@](O)(C(=O)CO)C[C@@H]3O[C@H]1C[C@H](N)[C@H](O)[C@H](C)O1`, the outcome in assay [8], in assay [9], in [10] and in assay [11] was inactive.

For the compound `CCCCCCCCCCCCCCCCOC[C@H](CN)O[C@H]1O[C@H](CO)[C@H](N)[C@H](O)[C@H]1N`, the CC50 in [1] amounted to 7.4 µM; in assay [2] it was 8.2 µM; in assay [3], 8.1 µM; in assay [4], 6.3 µM.

For `CCCCCCCCCCCCCCCCOC[C@H](CO[C@H]1O[C@H](CO)[C@H](O)[C@H](O)[C@H]1N)OC`, the CC50 in assay [1] was above 20 µM; in assay [2], 10.9 µM; in assay [3] it was 10 µM; in [4], 9.9 µM.

Regarding `CCCCCCCCCCCCCCCCOC[C@H](CO[C@@H]1O[C@H](CN)[C@H](N)[C@H](O)[C@H]1N)OC`, the CC50 in assay [12] was determined as 3.6 µM; in assay [1], 5.6 µM; in assay [15] it was 3.1 µM; in assay [2], 3.3 µM; in assay [16], 2600 nM; in [19], 6.5 µM. The CC50 in assay [20] worked out at 5.5 µM; in assay [3] it was 4.5 µM; in [4] it was 3.8 µM; in assay [25], 2600 nM. Further, the Activity in assay [13], in assay [14] and in assay [21] was 100% in each case. Also, the “Ratio IC50” value in assay [5], in assay [6] and in assay [7] was 2 each time. Moreover, the result in assay [17], in [18], in [22], in [23] and in assay [24] was Active.
